Compound activity deposited in PubChem BioAssay by Johns Hopkins Ion Channel Center.
A selection: hits, their analogues and other compounds. The true share with any hit is near 2.3%.
TRPC6 inhibitor = mouse TRPC6 channel inhibitors, primary screen, cell-based, HEK293, membrane potential dye | ACh-evoked depolarization; active compounds read low | B-score at 10 µM | hit rate 1.1% among 310,000 | AID 2553, 2010;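 active = B-score under library mean minus 3 SD, initial fluorescence not abnormally high, positive integrated signal ratio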;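 note: B-score derived from integrated fluorescence ratio over the kinetic read; more negative B-score means stronger inhibition of depolarization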
Target sequence (Q61143 whole entry, looked up): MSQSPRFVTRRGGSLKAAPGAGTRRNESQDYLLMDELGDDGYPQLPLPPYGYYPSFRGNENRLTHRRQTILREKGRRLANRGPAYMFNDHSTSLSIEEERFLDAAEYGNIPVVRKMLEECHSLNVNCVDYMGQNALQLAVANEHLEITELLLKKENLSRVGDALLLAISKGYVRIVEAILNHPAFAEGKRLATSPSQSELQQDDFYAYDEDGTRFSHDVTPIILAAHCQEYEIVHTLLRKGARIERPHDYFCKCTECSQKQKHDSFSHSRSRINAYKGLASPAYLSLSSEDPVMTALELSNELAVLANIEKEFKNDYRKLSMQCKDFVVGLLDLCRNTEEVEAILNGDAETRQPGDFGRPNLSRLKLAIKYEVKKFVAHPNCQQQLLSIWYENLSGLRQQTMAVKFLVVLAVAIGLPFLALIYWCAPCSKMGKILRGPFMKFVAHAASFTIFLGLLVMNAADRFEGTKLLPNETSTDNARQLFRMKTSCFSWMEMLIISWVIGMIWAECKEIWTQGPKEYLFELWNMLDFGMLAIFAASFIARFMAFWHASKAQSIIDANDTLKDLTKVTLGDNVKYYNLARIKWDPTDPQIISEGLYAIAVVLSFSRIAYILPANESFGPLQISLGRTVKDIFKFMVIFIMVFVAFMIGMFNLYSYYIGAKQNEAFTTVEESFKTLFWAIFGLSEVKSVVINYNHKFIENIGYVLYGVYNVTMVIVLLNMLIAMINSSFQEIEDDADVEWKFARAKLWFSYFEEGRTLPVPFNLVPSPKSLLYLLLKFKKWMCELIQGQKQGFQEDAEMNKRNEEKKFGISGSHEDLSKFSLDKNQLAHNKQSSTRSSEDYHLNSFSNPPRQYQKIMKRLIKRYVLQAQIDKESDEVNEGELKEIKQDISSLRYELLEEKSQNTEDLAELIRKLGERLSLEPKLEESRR
TRPC4 inh = inhibitors of mouse TRPC4 channel, primary screen, Fluo4 calcium, HEK293 TRPC4beta/mu-opioid cells. DAMGO-evoked Fluo4 calcium flux; active compounds read low. AID 2247, 2010. B-score at 10 µM. hit rate 0.39% among 300,000;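 active = B-score over 3 SD under the library average, no early fluorescence shift, positive overall ratio signal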
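Signal: kinetic Fluo4 fluorescence imaging of calcium influx. Material: stable TRPC4beta/mu-opioid receptor HEK293 cells. Probe or stimulus: DAMGO in two steps, submaximal then maximal.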
TRPC6 act = mouse TRPC6 channel activators, primary screen, cell-based, HEK293, membrane potential dye; hit rate 0.13% among 310,000; B-score at 10 µM; AID 2550, 2010; Short transient receptor potential channel 6 (Mus musculus), Q61143; HEK293-TRPC6 membrane potential dye fluorescence; active compounds read high;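 active = B-score of the integrated fluorescence ratio above library mean plus 3 SD, and starting fluorescence ratio within library mean plus 5 SD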;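 note: higher score means more depolarization so channel activation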
TRPC4 potent = positive allosteric modulators of TRPC4, primary screen, cell-based, mouse TRPC4beta, HEK293 mu-opioid, Fluo-4 calcium. hit rate 0.42% among 310,000. DAMGO EC20, Fluo-4 Ca2+ flux; active compounds read high. B-score at 10 µM. AID 2227, 2009. Short transient receptor potential channel 4 (Mus musculus), Q9QUQ5;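 active = B-score of calcium response area above 5 SD of library B-scores, with initial fluorescence ratio within 5 SD of library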;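 note: B-score of integrated fluorescence ratio over time as area under calcium response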
TRPC4 agonist = activators of mouse TRPC4 channel, primary screen, Fluo4 calcium, HEK293 TRPC4beta/mu-opioid cells | hit rate 0.49% among 310,000 | B-score at 10 µM | AID 2237, 2010 | Fluo4 calcium fluorescence; active compounds read high;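 active = B-score above 5 SD of library B-scores, and initial fluorescence ratio not above library mean plus 5 SD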;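 note: positive B-score marks a calcium rise read as TRPC4 activation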
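Assay system: HEK293 stable line with TRPC4beta plus mu-opioid receptor; schedule: 45 min room-temperature Fluo4 loading, 110 s read; technique: kinetic Fluo4 calcium fluorescence; evaluation: integrated baseline-normalised fluorescence ratio, converted to per-well B score; controls: buffer (low) and maximal DAMGO (high)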
* marks the source's active call; other numbers are inactive results; i = inactive.

SMILES | TRPC6 inhibitor | TRPC4 inh | TRPC6 act | TRPC4 potent | TRPC4 agonist
COc1cccc(N=C(N)N)c1 | i | i | i | i | i
CCn1c2ccccc2c2cc(CNCc3ccc(OC)cc3OC)ccc21 | i | i | i | i | 66*
Cc1ccccc1OCC(=O)Nc1cc(S(=O)(=O)N2CCCCC2)ccc1N1CCN(C)CC1 | i | i | i | i | 84*
CCOC(=O)C1=C(C)NC(=O)CC1c1cc2c(cc1[N+](=O)[O-])OCO2 (stereo not given) | i | -7* | i | i | i
COc1ccc(C(=O)NNC(=S)NC(=O)c2ccc(Cl)cc2)cc1 | i | i | i | i | 163*
CC(NC(=O)/C(C#N)=C/c1ccc(C(=O)O)cc1)c1ccccc1 (stereo not given) | i | i | i | i | i
O=C(COc1ccc(Br)cc1CNC1CCCC1)Nc1ccccc1 | i | i | i | i | 62*
Cc1ccccc1OCCCCCn1ccnc1 | i | i | i | i | 61*
Cc1cc(OC(C)C(=O)NNC(=O)Nc2ccc(F)cc2F)cc(C)c1Cl (stereo not given) | i | i | i | i | i
O=C(c1ccc(CNS(=O)(=O)c2cccc(Cl)c2)cc1)N1CCCCC1 | i | i | i | i | i
Cn1c(=O)c2c(ncn2CC(=O)OCC(=O)Nc2ccc(Cl)cc2)n(C)c1=O | i | i | i | i | i
Cc1onc(-c2ccccc2)c1C(=O)NNC(=S)NC(=O)c1ccc2c(c1)OCO2 | i | i | i | i | 79*
O=C(COc1ccc2c3c(c(=O)oc2c1)CCC3)NC(Cc1ccc(Cl)cc1)C(=O)O (stereo not given) | i | i | i | i | i
CN(C)c1nc(Nc2ccccc2)nc(N(C)C)n1 | i | i | i | i | i
CCOC(=O)c1c(CN2CCN(C)CC2)n(-c2ccccc2)c2cc(Br)c(O)cc12 | i | i | i | i | i
COc1ccc(/C=C/C(=O)Oc2ccc(/C=N/NC(=O)c3ccncc3)cc2)cc1 | i | i | i | i | i
Cc1ccc(-c2cc(-c3ccccc3)nc(NN)n2)cc1 | i | i | i | 12* | i
Cc1ccc(OCCCNC2CCCC2)cc1 | i | i | i | i | i
CCCC1=C(C(=O)OCC)C(c2cc(Cl)cc(OC)c2OCC(=O)OCC)NC(=O)N1 (stereo not given) | i | i | i | 22* | i
CC(C)CN(C(=O)COC(=O)CCC(=O)c1ccc(Cl)cc1)c1c(N)n(Cc2ccccc2)c(=O)[nH]c1=O | i | i | i | 114* | i
CSCC(O)Cn1ncc2ccccc2c1=O (stereo not given) | i | i | i | i | i
Cc1cccc(NS(=O)(=O)c2ccc3c(c2)NC(=O)CO3)c1C | i | i | i | i | i
O=C(O)CCCNc1ccc(S(=O)(=O)N2CCCCC2)cc1 | i | i | i | i | i
CCCN(CCC)CCNC(=O)C1CC(=O)N(c2ccc(OC)cc2)C1c1ccc(OC)cc1 (stereo not given) | i | i | i | i | 43*
Cc1sc2ncnc(NCC(c3ccccc3)N(C)C)c2c1C (stereo not given) | i | i | i | i | 218*
SMILES | TRPC6 inhibitor | TRPC4 inh | TRPC6 act | TRPC4 potent | TRPC4 agonist
Cn1c(N)c(C(=O)COC(=O)CNS(=O)(=O)c2ccc(Cl)c(Cl)c2)c(=O)n(C)c1=O | i | -6* | i | i | i
Cc1ccc(OCc2cc(C(=O)N(C)CCc3nc4ccccc4[nH]3)no2)cc1C | i | -6* | i | i | i
CCCn1c(SC(C)C(=O)NCC2CCCO2)nc2sc3c(c2c1=O)CCC3 (stereo not given) | i | i | i | i | i
COc1ccc(-c2nn(-c3ccccc3C)cc2CNC(C)c2cn(C)nc2C)cc1F (stereo not given) | i | i | i | i | 118*
[O-]/[N+](=C\c1ccncc1)c1ccc(Br)cc1 | i | i | i | i | i
COC(=O)c1ccccc1NC(=O)CSc1nnnn1CC(=O)O | i | i | i | i | i
CCOC(=O)C1(CC2CCCCO2)CCN(Cc2cccnc2)CC1 (stereo not given) | i | i | i | i | i
CCN(CC)CCn1c(=N)n(CC(O)COc2ccccc2)c2ccccc21 (stereo not given) | i | -6* | i | i | i
CCOc1ccc2ccccc2c1CNCCc1ccc(S(N)(=O)=O)cc1 | i | -6* | i | i | i
CCN(CC)CCNc1nc(SC)nc2sc3c(c12)CCN(C)C3 | i | i | i | i | i
CC(C)c1cc(-c2cc(C(=O)NCc3ccccc3)on2)nc(NCC2CC2)n1 | i | i | i | 10* | i
c1cncc(CNc2nc(-c3cccnc3)nc3ccccc23)c1 | i | i | i | i | i
Cc1nc(N2CCN(c3ccccn3)CC2)c2c(C)c(C(=O)N3CCN(c4ccc(F)cc4)CC3)sc2n1 | i | -10* | i | i | i
Cc1cccc(-n2cc(-c3ccccc3)c3c(NN4CCOCC4)ncnc32)c1 | i | i | i | 14* | i
CCCCN(C(=O)C1CC(=O)N(CCc2ccc(OC)c(OC)c2)C1)c1c(N)n(CCCC)c(=O)[nH]c1=O (stereo not given) | i | i | i | i | i
COc1cccc(C(=O)OC2CCCN(C)C2)c1 (stereo not given) | i | i | i | i | 129*
O=c1c2cc(Br)ccc2nc(-c2cccc(C(F)(F)F)c2)n1O | i | i | i | i | 193*
CCOC(=O)c1c(-c2cccc(C)c2)csc1NC(=O)C1CC=CCC1C(=O)O (stereo not given) | i | -6* | i | i | i
O=C(Nc1nc(N2C(=O)c3ccccc3C2=O)n(-c2ccccc2)n1)c1ccc(Cl)cc1 | i | -6* | i | i | 47*
CN(C)c1ccc(C2(c3ccc(N(C)C)cc3)OC(=O)c3cc(N)ccc32)cc1 | i | i | i | i | i
Cc1[nH]c(=O)c(S(=O)(=O)c2ccccc2)c(C)c1Cl | i | i | i | i | i
Cc1ccn2c(-c3csc(NCc4ccco4)n3)c(C)nc2c1 | i | -6* | i | i | i
CC1CCCC(C)N1C(=O)c1cc(-c2ccc3c(c2)OCO3)on1 (stereo not given) | i | i | i | i | i
